# Data: the RNAGym collection of RNA variant scans (doi:10.1126/science.aae0568)
# Fewer inactive variants are shown than the library holds.
# B1: tRNA (parent)
# chain: GUUCCGUUGGCGUAAUGGUAACGCGUCUCCCUCCUAAGGAGAAGACUGCGGGUUCGAGUCCCGUACGGAACG
# Variants of: B1
# Test: yeast fitness relative to wild type (ratio to wild type); higher = fitter; tRNA-Arg(CCU), competitive growth, 37 C, YPD
# Outline: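 Start and end populations of a pooled competition were compared by 100-nucleotide paired-end sequencing of gene amplicons. The Saccharomyces cerevisiae strains carried tRNA-Arg(CCU) gene variants at the native genomic locus, synthesised with a 3% per-site mutation rate at 69 sites, and competed in YPD at 37°C for 24 hours in six parallel replicates. Darwinian fitness relative to wild type was based on the change in genotype frequencies. Genotypes required ≥ 100 starting reads, and estimates < 0.5 were set to 0.5.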
row,Variant,yeast fitness
1,G12A U32C A42C G44C A69C,≤ 0.5
2,G12A U47C,0.905
3,G12C A15G C34A G63C A70C,0.641
4,G12C A20C A36G,0.581
5,G12A U53A,0.62
6,G12C A20U C30U G38A C55U C66U,≤ 0.5
7,G12A U16C C27A,≤ 0.5
8,G12C C24U G48C A69C,≤ 0.5
9,G12C C24G C30A A43C C60U C62A,≤ 0.5
10,G12C A20U A36G C46A U54A G67C,≤ 0.5
11,G12C A40U C49G G50A,≤ 0.5
12,G12C,0.98
13,G12A U28G A36G,≤ 0.5
14,G12A U19G U35C A40U G52C U64C,≤ 0.5
15,G12C A20U C24U G51A G68C,≤ 0.5
16,G12C A15C,0.67
17,G12C C22U C27A C49U,≤ 0.5
18,G12A U16A C27G,≤ 0.5
19,G12C A14C,0.731
20,G12C A15C U19A C34U C49A G67A,0.547
21,G12C A42G U54G,≤ 0.5
22,G12C A40G A70G,0.567
23,G12C A43U U54C,≤ 0.5
24,G12C A42U C46U C55G,≤ 0.5

row,Variant,yeast fitness
1,G12C C22G G23A A37C A43C,0.534
2,G12A U32G C33U C55G A70G,≤ 0.5
3,G12A U16A A45U,0.629
4,G12C A20C C30U C31G,≤ 0.5
5,G12C A14C A15G A37C,0.606
6,G12A U26C C62U,0.579
7,G12A U19C C34G,0.544
8,G12C A37G G38A U47A,≤ 0.5
9,G12C A42G U47C,0.634
10,G12C A20U G25A,≤ 0.5
11,G12C A14G G18A C33G,≤ 0.5
12,G12C A43G G51C U59C C62G A70U,≤ 0.5
13,G12C A40C C46U C49A U64A,≤ 0.5
14,G12C A14U A20U G23A G68A,≤ 0.5
15,G12A U32C,0.914
16,G12A U19C G23A U32C A43C,≤ 0.5
17,G12A U35A G58A C66G G68A,≤ 0.5
18,G12C C22G C29A A43G,≤ 0.5
19,G12C A65U A70U,0.606
20,G12C C22U C60U G68C,≤ 0.5
21,G12A U35C A37C C62U A65C,≤ 0.5
22,G12C C30A,0.786
23,G12C C30G,0.666
24,G12A U28C C31U G52A G56C,≤ 0.5

row,Variant,yeast fitness
1,G12C A21C U26C U28C C46G C55U,≤ 0.5
2,G12A U53G G58C C61A,≤ 0.5
3,G12A U47G U53A,≤ 0.5
4,G12C A21G G58C,0.892
5,G12A U19A C29G A43U C55U,≤ 0.5
6,G12C C27U C62G,≤ 0.5
7,G12C A14G C33G G44C,≤ 0.5
8,G12C C24G U53C C60G,≤ 0.5
9,G12C C27G U32C A37G,≤ 0.5
10,G12A U32G C33U A45U C55U,≤ 0.5
11,G12C A20U A36G C46A U54A A70U,≤ 0.5
12,G12C A37G U54A A65C,≤ 0.5
13,G12A U32C U35A G58A G68A,≤ 0.5
14,G12C A15U C49U,≤ 0.5
15,G12A U19C C31G,≤ 0.5
16,G12C C22U U54C A65U,0.531
17,G12C A15C A20U U53A U59G,≤ 0.5
18,G12C A37U G38A C55G,≤ 0.5
19,G12C C29A A45U C62U,≤ 0.5
20,G12A U28A U54C G63A A70G,≤ 0.5
21,G12A U26C G58A,0.675
22,G12A U19C A42U G48C C55U,0.593
23,G12C C27A C31G G52C,≤ 0.5
24,G12A U16C,0.981

row,Variant,yeast fitness
1,G12A U16G,0.815
2,G12C C27U C33G G38C,≤ 0.5
3,G12C C24U C30U C60A,≤ 0.5
4,G12A U32A C46A C66U,≤ 0.5
5,G12C A20U G25A A36G,≤ 0.5
6,G12C A14G C27U C33A A45C U54A,≤ 0.5
7,G12C C24A C55U,≤ 0.5
8,G12A U54G A65U G67A,≤ 0.5
9,G12C A20U C33U A37U A57U,≤ 0.5
10,G12C A14U A20U G23A G44A A57G A70U,0.575
11,G12C A42G,0.902
12,G12C A15G G44C A57U,0.69
13,G12C A14C A15G A37C A57U,0.682
14,G12C A15C A20U G41A,≤ 0.5
15,G12C A36C A40U C66U A69U,≤ 0.5
16,G12C C27U C33A A45C U54A,≤ 0.5
17,G12C C27U C33A A45C U54A C62U,≤ 0.5
18,G12C C22U,0.955
19,G12C C22G,1.03
20,G12C A20U C22G G50A C61A,0.567
21,G12C A15C A20U G38C G50C,≤ 0.5
22,G12A U28G C33G A69U,≤ 0.5
23,G12A U26C U47C A57C,≤ 0.5
24,G12A U64A,0.849

row,Variant,yeast fitness
1,G12C A21G U26C C31U,≤ 0.5
2,G12C A40G G50C C62U,0.756
3,G12C A20C C31G G51C,≤ 0.5
4,G12A U35A,0.706
5,G12C C30G A37U G41A,≤ 0.5
6,G12C C24U C55U,0.564
7,G12C A15G C24U A43G,0.522
8,G12C C27U G39A,≤ 0.5
9,G12A U19G U35C A40U A42G,≤ 0.5
10,G12C C29U A36U,≤ 0.5
11,G12C C24G C27U A43U A69U,0.625
12,G12C A45G A65G,0.548
13,G12A U35A G51C,≤ 0.5
14,G12A U26A A70U,0.523
15,G12A U28G C30U A36C,≤ 0.5
16,G12C A15C U19A C34U C49A,≤ 0.5
17,G12A U28C A37C A43C C49G,0.548
18,G12C A14G G25A G41C C61U A70G,≤ 0.5
19,G12C A14U C27G A45U C46G G56A,≤ 0.5
20,G12C A15C U19A C34U C49G A69U,≤ 0.5
21,G12C C22G G23A A37C A43C G68A,≤ 0.5
22,G12A U28A C55G,≤ 0.5
23,G12C A21U A42U,0.611
24,G12C A20U C30U A65G A69C,≤ 0.5

row,Variant,yeast fitness
1,G12A U28G C30U C61A A69U,0.679
2,G12A U19C A21U A69C,0.653
3,G12A U47C A69U,0.757
4,G12C A45U,0.978
5,G12C A45G,0.684
6,G12C A37U G44C,0.538
7,G12A U28C A40C G48A,0.61
8,G12A U19A C24U,0.73
9,G12C A65U G68U,0.653
10,G12C A14G A15C G52C,≤ 0.5
11,G12A U19A A20U A36U,≤ 0.5
12,G12C A20C C34G U54G,≤ 0.5
13,G12C A14U C61G U64C,≤ 0.5
14,G12A U19C U28C C55G,≤ 0.5
15,G12C C24G C49G,≤ 0.5
16,G12C A15G A37U A40G U54C C66G,0.538
17,G12C C27A A37G C49U G63A,≤ 0.5
18,G12C A20U G25A U59A,≤ 0.5
19,G12C A69G,0.82
20,G12C A69U,0.935
21,G12A U47C A57C,0.579
22,G12C C27G C30A,≤ 0.5
23,G12C C24A,0.685
24,G12C C22G G23A A37C A43C A65U,≤ 0.5

row,Variant,yeast fitness
1,G12A U19A G52C,≤ 0.5
2,G12C A57G,0.974
3,G12C A57U,0.663
4,G12C A20U C31A A65G,≤ 0.5
5,G12C A45U G58C A65U A70U,≤ 0.5
6,G12C A37C,0.648
7,G12C C27A,0.814
8,G12C C24U A43C,≤ 0.5
9,G12C A14C U26C A40U G41A A42C,≤ 0.5
10,G12C C24G A37C,≤ 0.5
11,G12C C29G U53A,0.609
12,G12C A20C C24A A36C G48C,≤ 0.5
13,G12C A14C C24U A45U G58A A65G,≤ 0.5
14,G12C A20U A45U G50A G51A,≤ 0.5
15,G12C C30G A42U,≤ 0.5
16,G12C A70C,0.833
17,G12C A70G,0.845
18,G12A U26C,0.878
19,G12A U26A,0.941
20,G12C A21C,0.638
21,G12C A45G U47C,0.502
22,G12C C24U A42U C46A C55U C61G A69C,≤ 0.5
23,G12C A14G A15C G41A A42C G50C A70G,≤ 0.5
